Experimental data reported in ChEMBL document CHEMBL1155267, “Synthesis of novel bioactive derivatives of 3-(4-chlorophenyl)-2-hydrazino-5,6,7,8-tetrahydrobenzo(b)thieno[2,3-d]pyrimidine-4(3H)-ones” (2009).

How the values were obtained:
Assay type in all cases: functional
Mus musculus [1] = assay: Anticonvulsant activity in Swiss albino mouse assessed as protection against PTZ-induced clonic convulsions at 9 mg/kg, ip administered after 30 mins PTZ challenge measured for 20 mins; conditions: route intraperitoneal
In short: (§1)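 Groups of six mice got the test suspension in 1% CMC i.p. at the stated dose. After 30 min they received aqueous PTZ 85 mg/kg s.c. and were watched for 20 min for clonic convulsions. The result is the percentage of animals protected.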

Mus musculus [2] = assay: Antidepressant activity in Swiss albino mouse at 5 mg/kg, ip after 60 mins by photoactometer method; conditions: route intraperitoneal
In short: (§2)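 Swiss albino mice of either sex, 25–40 g, six per group, acclimatised 10 min. Baseline photoactometer counts were taken over 10 min. Dosing was 5 mg/kg i.p. in 1% CMC, with each group serving as its own control. At 20 and 50 min animals entered the chamber, rested 10 min, then counts were taken for 10 min. % depression = (control − decrease in count)/control ×100. Mean ± SEM, n=6.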

Mus musculus [3] = assay: Skeletal muscle relaxant activity in Swiss albino mouse assessed as number of falls form rotarod at 5 mg/kg, ip after 30 mins by rotarod method relative to Diazepam; set-up: scale not given: the % may be the effect or the level left; conditions: route intraperitoneal
In short: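 Mice 25–40 g, six per group, were dosed at 5 mg/kg in 1% CMC, with each group serving as its own control. Falls per min on the Rotarod were recorded before dosing and 30 min after. % relaxation = (mean increase in falls − mean control)/mean control ×100. Mean ± SEM, n=6.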

Mus musculus [4] = assay: Anticonvulsant activity in Swiss albino mouse assessed as protection against PTZ-induced clonic convulsions at 10 mg/kg, ip administered after 30 mins PTZ challenge measured for 20 mins; conditions: route intraperitoneal; in short: as §1
Mus musculus [5] = assay: Anticonvulsant activity in Swiss albino mouse assessed as protection against PTZ-induced clonic convulsions at 8 mg/kg, ip administered after 30 mins PTZ challenge measured for 20 mins; conditions: route intraperitoneal; in short: as §1
Mus musculus [6] = assay: Antidepressant activity in Swiss albino mouse at 5 mg/kg, ip after 30 mins by photoactometer method; conditions: route intraperitoneal; in short: as §2
Mus musculus [7] = assay: Anticonvulsant activity in Swiss albino mouse assessed as protection against PTZ-induced clonic convulsions administered after 30 mins PTZ challenge measured for 20 mins
In short: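 Mice (groups of six) got the test suspension in 1% CMC i.p., then 30 min later aqueous PTZ 85 mg/kg s.c. Clonic convulsions were watched for 20 min. The number of animals protected per group served as the percentage response for calculating ED50.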

Mus musculus [8] = assay: Anticonvulsant activity in Swiss albino mouse assessed as protection against PTZ-induced clonic convulsions at 7 mg/kg, ip administered after 30 mins PTZ challenge measured for 20 mins; conditions: route intraperitoneal; in short: as §1
Mus musculus [9] = assay: Anticonvulsant activity in Swiss albino mouse assessed as protection against PTZ-induced clonic convulsions at 6 mg/kg, ip administered after 30 mins PTZ challenge measured for 20 mins; conditions: route intraperitoneal; in short: as §1
Mus musculus [10] = assay: Anticonvulsant activity in Swiss albino mouse assessed as protection against PTZ-induced clonic convulsions at 5 mg/kg, ip administered after 30 mins PTZ challenge measured for 20 mins; conditions: route intraperitoneal; in short: as §1
Mus musculus [11] = assay: Anticonvulsant activity in Swiss albino mouse assessed as protection against PTZ-induced clonic convulsions at 4 mg/kg, ip administered after 30 mins PTZ challenge measured for 20 mins; conditions: route intraperitoneal; in short: as §1
Mus musculus [12] = assay: Anticonvulsant activity in Swiss albino mouse assessed as protection against PTZ-induced clonic convulsions at 11 mg/kg, ip administered after 30 mins PTZ challenge measured for 20 mins; conditions: route intraperitoneal; in short: as §1

SMILES	Activity (Mus musculus [1])	Activity (Mus musculus [2])	Activity (Mus musculus [3])	Activity (Mus musculus [4])	Activity (Mus musculus [5])	Activity (Mus musculus [6])	ED50 (Mus musculus [7])	Activity (Mus musculus [8])	Activity (Mus musculus [9])	Activity (Mus musculus [10])	Activity (Mus musculus [11])	Activity (Mus musculus [12])
CCc1nnc2n(-c3ccc(Cl)cc3)c(=O)c3c4c(sc3n12)CCCC4	66.66%	83.92%	105.49%	100%	33.33%	71.42%	8.5 mg/kg	–	–	–	–	–
O=c1c2c3c(sc2n2c(S)nnc2n1-c1ccc(Cl)cc1)CCCC3	–	90%	109.62%	–	–	81.71%	5.5 mg/kg	100%	66.66%	33.33%	–	–
Nc1nnc2n(-c3ccc(Cl)cc3)c(=O)c3c4c(sc3n12)CCCC4	–	88.78%	107.52%	–	100%	82.24%	6.73 mg/kg	66.66%	16.66%	–	–	–
CCCc1nnc2n(-c3ccc(Cl)cc3)c(=O)c3c4c(sc3n12)CCCC4	–	90.4%	116.62%	–	–	78.78%	4.4 mg/kg	–	100%	83.33%	16.66%	–
Cc1nnc2n(-c3ccc(Cl)cc3)c(=O)c3c4c(sc3n12)CCCC4	33.33%	82.65%	102.75%	83.33%	–	75.51%	9.33 mg/kg	–	–	–	–	100%
CN1C(=O)CN=C(c2ccccc2)c2cc(Cl)ccc21 [DIAZEPAM]	–	89.32%	–	–	–	85.43%	1.18 mg/kg	–	–	–	–	–
